The text below walks through data of ChEMBL document CHEMBL3860049, “Virtual Screening and X-ray Crystallography Identify Non-Substrate Analog Inhibitors of Flavin-Dependent Thymidylate Synthase” (J Med Chem, 2016).

For the assay, the system named is Mycobacterium tuberculosis. The assay is described as follows: Inhibition of Mycobacterium tuberculosis ThyX at 100 uM preincubated with enzyme followed by [5-3H]dUMP substrate addition measured after 30 mins in presence of 5,10-methylenetetrahydrofolate,NADPH and FAD by liquid scintillation counting. Summed up: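 Recombinant Mtb ThyX (purified per an earlier protocol) tested at 100 µM per compound. Tritium release assay: formation of tritiated water from loss of 3H at the 5-carbon of the dUMP pyrimidine ring, with dUMP as competing substrate. Read-out is percent inhibition. 5-FdUMP served as reference compound.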

Turning to `C[C@@H](Sc1n[nH]c(=O)[nH]c1=O)C(=O)O`, the inhibition worked out at 6.1%.
Regarding `CC[C@H](Sc1n[nH]c(=O)[nH]c1=O)C(=O)O`, the inhibition came out at 5.7%.
In the case of `O=c1[nH]nc(Cl)c2nc[nH]c12` it was 29%; in that of `COc1ccc2[nH]c3c(O)nncc3c2c1`, 7%; in that of `CCCC(=O)C1C(=O)NC(=O)NC1=O`, 11%.
In the case of `O=c1[nH]c(=O)n([C@H]2C[C@H](O)[C@@H](COP(=O)(O)O)O2)cc1F` it was 97.3%.
In the case of `O=c1[nH][nH]c(=O)c2nccnc12` it was 5.3%; in that of `O=c1[nH]nc(-c2ccccc2)c2nc[nH]c12`, 15%; in that of `Cc1nnc(Cl)c2ncn(C)c12`, 14%.
Regarding `CSc1n[nH]c(=O)c2[nH]cnc12`, the inhibition was determined as 10%.
In the case of `O=c1[nH][nH]c(=O)c2[nH]cnc12` it was 7.1%; in that of `O=c1[nH][nH]c(=O)c2nc3ccccc3nc12`, 10%.
